No end group written: not given here.
How the values were obtained:
E. coli = assay: Viable count analysis; format: cell-based, Escherichia coli; conditions: GGL27 1 µM, 1 hour at 37°C, normal human citrated plasma; Fig. 3h
Summary of the method: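 Mid-exponential E. coli grown in Todd-Hewitt broth and washed. 2 x 10^8 cfu/ml incubated 60 min at 37°C with test peptide in 100% human citrated plasma, or in plasma pretreated 3 h with IdeS (0.2 µg/µl) to remove IgG. Serial dilutions plated on TH agar overnight at 37°C; cfu counted and expressed as % survival, mean ± SD.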

bacteria = conditions: buffer with physiological salt content or plasma; ref [7]; cited from earlier work
[1] = system: intrinsic pathway of coagulation; assay: aPTT clotting assay in crocodile plasma; format: biochemical, crocodile (Crocodylus siamensis); conditions: peptide 50 µM in citrated crocodile plasma; n=3; Fig. 4b; words
[2] = system: intrinsic pathway of coagulation; assay: aPTT clotting assay in turkey plasma; format: biochemical; conditions: peptide 50 µM in citrated turkey plasma; n=3; Fig. 4c; words

For GGLIKTKRKRKKQRVKIAYEEIFVKNM [GGL27], the “killing of E. coli” value (E. coli) was ~100%.

For “LL-37: antibacterial peptide (LLGDFFRKSKEKIGKEFKRIVQRIKDFLRNLVPRTES; Antibacterial peptide LL-37; UniProt P49913 134-170, looked up)”, the “killing activity in physiological salt or plasma” value (bacteria) is given as “lose their killing activity”.

For “RGIIKIKRKRKKQPEKMVRDEIIIERI [American alligator]”, the aPTT clotting time [1] was “clotting times were prolonged”.

In the case of “RRLIRIKKKKKQSLKTVGEEIIRGRIQ [Common turkey]”, the aPTT clotting time [2] is reported as “shortened clotting time”.

From PMC5955456 (Virulence, 2018)
